How the values were obtained:
[1] = Plasma concentration in Wistar rat at 10 mg/kg administered as single dose through oral gavage after 3 hrs by LC-MS/MS analysis; assay type: ADME, organism-based
How it was run: (§1)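 Single oral gavage dose to male Wistar rats in DMSO/7.5% succinylated gelatine (final 5% DMSO). Blood was drawn into EDTA at the lymphocyte-count timepoints. Plasma was prepared at 3000 g for 10 min at 4 °C and analysed by LC-MS/MS after protein precipitation.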

[2] = system: Rattus norvegicus; assay: Change in circulating lymphocyte count in Wistar rat at 10 mg/kg administered as single dose through oral gavage after 6 hrs relative to control; assay type: functional
How it was run: (§2)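 Male Wistar rats (RccHan:WIST; n = 6) were given a single oral gavage dose of compound in DMSO plus 7.5% succinylated gelatine (final 5% DMSO). Blood lymphocytes were counted just before dosing and at later timepoints. Percent change was calculated per animal relative to the pre-dose value and compared with a vehicle-treated group, reported as the mean. A ±15% change was treated as baseline, and a reduction of about 60% or more as maximal.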

[3] = system: Rattus norvegicus; assay: Change in circulating lymphocyte count in Wistar rat at 10 mg/kg administered as single dose through oral gavage after 3 hrs relative to control; assay type: functional; how it was run: as §2
[4] = Distribution coefficient, log D between 1-octonol and phosphate buffer at pH 7; assay type: physicochemical; conditions: 1-octanol/phosphate buffer
How it was run: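 Partition was between 1-octanol and phosphate buffer at pH 7.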

[5] = Plasma concentration in Wistar rat at 10 mg/kg administered as single dose through oral gavage after 6 hrs by LC-MS/MS analysis; assay type: ADME, organism-based; how it was run: as §1
[6] = Plasma concentration in Wistar rat at 10 mg/kg administered as single dose through oral gavage after 24 hrs by LC-MS/MS analysis; assay type: ADME, organism-based; how it was run: as §1
[7] = Fraction unbound in Wistar rat liver microsomes incubated for 6 hrs by LC-MS/MS based equilibrium dialysis method; assay type: ADME
How it was run: (§3)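 Rapid equilibrium dialysis was run on a shaker for 6 h at 37 °C. The donor side held rat plasma (pH 7.2–7.6) or 1 mg/mL rat liver microsomes in phosphate buffer pH 7.4. The receiver side held phosphate buffer pH 7.4. Both sides were measured by LC-MS/MS to give free fraction and recovery.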

[8] = Apparent intrinsic clearance in Wistar rat liver microsomes at 1 uM after 2.5 to 15 mins by LC-MS/MS analysis in presence of NADPH; assay type: ADME; conditions: read-out: CLH(app)
How it was run: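 Compound at 1 uM starting concentration was depleted by 0.5 mg/mL rat liver microsomes in 100 mM sodium phosphate pH 7.4 at 37 °C, with shaking under air. Reactions were started with an NADPH-regenerating system. Samples were taken at 0, 2.5, 5, 10 and 15 min, quenched in ice-cold methanol and analysed by LC-MS/MS. CLint,app came from first-order decay fitting.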

[9] = molecular target: Sphingosine 1-phosphate receptor 3 (Homo sapiens, UniProt Q99500); assay: Agonist activity at human recombinant S1PR3 expressed in CHO cell membranes assessed as [35S]GTPgammaS binding preincubated for 30 mins followed by [35S]GTPgammaS addition measured after 1 hr by topcount analysis; assay type: functional
Sphingosine 1-phosphate receptor 3, sequence (Q99500 whole entry): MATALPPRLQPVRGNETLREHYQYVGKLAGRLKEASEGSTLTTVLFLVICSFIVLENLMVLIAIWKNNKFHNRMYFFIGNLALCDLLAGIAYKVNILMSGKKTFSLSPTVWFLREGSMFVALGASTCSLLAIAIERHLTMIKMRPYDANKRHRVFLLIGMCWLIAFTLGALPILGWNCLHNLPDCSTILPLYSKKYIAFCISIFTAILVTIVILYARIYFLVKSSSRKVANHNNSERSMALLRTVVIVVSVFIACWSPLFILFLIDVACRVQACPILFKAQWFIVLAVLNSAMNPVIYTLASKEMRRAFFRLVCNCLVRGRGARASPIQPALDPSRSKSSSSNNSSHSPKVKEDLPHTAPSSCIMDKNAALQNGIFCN
How it was run: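 Membranes from CHO cells expressing recombinant human S1P1 or S1P3 were used. Buffer was 20 mM Hepes pH 7.4, 100 mM NaCl, 5 mM MgCl2, 0.1% fatty-acid-free BSA, 2.5% DMSO and 50 pM 35S-GTPgammaS. GDP was […] for S1P3. Compound was preincubated 30 min at rt, then incubated 1 h at rt with 35S-GTPgammaS. Bound label was collected by filtration and counted. Specific binding was taken against 10 uM S1P. EC50 was the 50%-of-specific-binding concentration, reported as the geometric mean of at least three independent duplicate runs.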

[10] = system: Rattus norvegicus; assay: Change in circulating lymphocyte count in Wistar rat at 10 mg/kg administered as single dose through oral gavage after 24 hrs relative to control; assay type: functional; how it was run: as §2
[11] = species on record: Rattus norvegicus; assay: Intrinsic clearance in rat liver microsomes scaled to body weight; conditions: in vitro
[12] = system: Liver microsome; assay: Unbound fraction corrected apparent intrinsic clearance in Wistar rat liver microsomes at 1 uM after 2.5 to 15 mins by LC-MS/MS analysis in presence of NADPH; assay type: ADME
How it was run: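 Apparent CLint was measured by microsomal substrate depletion: 1 uM start, 0.5 mg/mL rat liver microsomes, pH 7.4, 37 °C, NADPH-regenerating system, sampling 0–15 min, LC-MS/MS. It was then divided by the unbound microsomal fraction, which was determined by rapid equilibrium dialysis of 1 mg/mL microsomes for 6 h at 37 °C.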

[13] = Apparent oral clearance in Wistar rat plasma at 1 to 10 mg/kg administered through gavage by LC-MS/MS analysis; assay type: ADME, organism-based
How it was run: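 Male Wistar rats received a single oral gavage dose of compound dissolved in DMSO and added to 7.5% succinylated gelatine in water (final 5% DMSO). EDTA plasma was spun at 3000 g for 10 min at 4 °C and analysed by LC-MS/MS after protein precipitation. Oral clearance was estimated from the plasma concentration–time data. In vivo intrinsic clearance used the well-stirred liver model, assuming complete absorption.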

[14] = Fraction unbound in Wistar rat plasma incubated for 6 hrs by LC-MS/MS based equilibrium dialysis method; assay type: ADME, cell-free; how it was run: as §3
[15] = Drug recovery in Wistar rat liver microsomes incubated for 6 hrs by LC-MS/MS based equilibrium dialysis method; assay type: ADME; conditions: read-out: Drug recovery; how it was run: as §3
[16] = Selectivity ratio of EC50 for human recombinant S1PR3 expressed in CHO cell membranes to EC50 for human recombinant S1PR1 expressed in CHO cell membranes; assay type: cell-based
How it was run: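 Compound and membranes are pre-incubated 30 min at rt, then incubated 1 h at rt, filtered and counted. EC50 is the concentration giving 50% of S1P-defined specific binding, as the geometric mean of ≥3 independent duplicate runs. Ratio = EC50 S1PR3/EC50 S1PR1.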

[17] = molecular target: Sphingosine 1-phosphate receptor 1 (Homo sapiens, UniProt P21453); assay: Agonist activity at human recombinant S1PR1 expressed in CHO cell membranes assessed as [35S]GTPgammaS binding preincubated for 30 mins followed by [35S]GTPgammaS addition measured after 1 hr by topcount analysis
Sphingosine 1-phosphate receptor 1, sequence (P21453 whole entry): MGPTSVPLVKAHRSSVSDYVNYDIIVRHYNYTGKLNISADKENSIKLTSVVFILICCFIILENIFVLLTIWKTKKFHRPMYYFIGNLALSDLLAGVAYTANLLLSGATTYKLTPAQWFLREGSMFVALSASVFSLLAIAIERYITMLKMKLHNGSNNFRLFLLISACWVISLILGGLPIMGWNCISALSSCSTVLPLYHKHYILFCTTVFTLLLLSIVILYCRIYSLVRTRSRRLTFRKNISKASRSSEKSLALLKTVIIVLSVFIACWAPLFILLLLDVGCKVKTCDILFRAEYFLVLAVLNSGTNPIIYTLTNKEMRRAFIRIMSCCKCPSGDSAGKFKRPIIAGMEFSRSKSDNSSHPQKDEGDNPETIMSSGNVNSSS

SMILES	concentration at 3 h [1] [ng/mL]	Activity [2] [%]	Activity [3] [%]	logD [4]	concentration at 6 h [5] [ng/mL]	concentration at 24 h [6] [ng/mL]	fraction unbound at 6 h [7]	microsomal CLint at 1 µM [8] [µL/min/mg]	EC50 [9] [nM]	Activity [10] [%]	CL [11] [mL/min/kg]	CL free [12] [µL/min/mg]	CL/F [13] [mL/min/kg]	fraction unbound at 6 h [14]	recovery at 6 h [15] [%]	Ratio EC50 [16]	EC50 [17] [nM]
CCc1cc(-c2noc(-c3cc(C)c(CN(C)C)s3)n2)cc(C)c1OC[C@@H](O)CNC(=O)CO	106	-56	-64	3.2	31	< 4	0.15	1220	660	5	14600	8100	275	0.012	–	–	–
CCc1cc(-c2noc(-c3ccc(CN(C)CC(C)C)c(C)c3)n2)cc(C)c1OC[C@@H](O)CNC(=O)CO	–	–	–	> 4.1	–	–	0.001	74	570	–	–	–	–	< 0.001	< 80	44	13
CCCCN(C)Cc1cc(C)cc(-c2nc(-c3cc(C)c(OC[C@@H](O)CNC(=O)CO)c(CC)c3)no2)c1	–	-57	-60	> 4.1	–	–	0.025	183	425	-6	–	7300	–	< 0.001	< 80	163	2.6
CCc1cc(-c2noc(-c3cc(C)cc(CN(C)C)c3)n2)cc(C)c1OC[C@@H](O)CNC(=O)CO	–	-37	-44	2.8	–	–	0.26	> 1250	2000	21	–	> 4800	–	0.029	–	–	–
CCc1cc(-c2nc(-c3cc(C)c(OC[C@@H](O)CNC(=O)CO)c(CC)c3)no2)ccc1CN(C)C	–	-61	-56	3.8	–	–	0.11	1010	480	27	–	9200	–	0.005	< 80	369	1.3
CCc1cc(-c2noc(-c3cc(C)cc(CN(C)CC)c3)n2)cc(C)c1OC[C@@H](O)CNC(=O)CO	–	-58	-57	3.4	–	–	0.25	> 1250	1250	24	–	> 5000	–	0.012	< 80	347	3.6
CCc1cc(-c2noc(-c3cc(C)nc(CN(C)CC(C)C)c3)n2)cc(C)c1OC[C@@H](O)CNC(=O)CO	385	-75	-80	3.8	176	< 2	0.18	197	560	1	1970	1090	80	0.004	< 80	175	3.2
CCc1cc(-c2noc(-c3cc(C)c(CN(C)C)c(C)c3)n2)cc(C)c1OC[C@@H](O)CNC(=O)CO	–	–	–	–	–	–	–	–	5500	–	–	–	–	–	–	> 80	69
CCc1cc(-c2noc(-c3cc(CN(C)CC(C)C)cc(C(C)C)c3)n2)cc(C)c1OC[C@@H](O)CNC(=O)CO	–	–	–	–	–	–	–	–	1.4	–	–	–	–	–	–	< 2	1.1
CCc1cc(-c2noc(-c3ccc(CN(CC)CC)c(C)c3)n2)cc(C)c1OC[C@@H](O)CNC(=O)CO	–	–	–	–	–	–	–	–	560	–	–	–	–	–	–	56	10
CCc1cc(-c2noc(-c3ccc(CNCC(C)C)c(C)c3)n2)cc(C)c1OC[C@@H](O)CNC(=O)CO	–	–	–	–	–	–	–	–	> 10000	–	–	–	–	–	–	> 37	270
CCc1cc(-c2noc(-c3ccc(CN(C)C)cc3C)n2)cc(C)c1OC[C@@H](O)CNC(=O)CO	–	–	–	–	–	–	–	–	> 10000	–	–	–	–	–	–	> 43	230
CCc1cc(-c2noc(-c3ccc(CNC)cc3)n2)cc(C)c1OC[C@@H](O)CNC(=O)CO	–	–	–	–	–	–	–	–	> 10000	–	–	–	–	–	–	> 4.8	2090
CCc1cc(-c2noc(-c3cc(C)c(CN(C)CCN(C)C)s3)n2)cc(C)c1OC[C@@H](O)CNC(=O)CO	–	–	–	–	–	–	–	–	> 10000	–	–	–	–	–	–	> 64	155
